Keap1-Nrf2 PPI – inhibitors of human Keap1-Nrf2 protein-protein interaction; Q14145; Keap1 Kelch-Nrf2 peptide fluorescence polarization, 1536-well; inhibition, % at 9.4 µM; 340,000 tested, 0.15% active; AID 504523; in the data active means inhibition above about 12%;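 further: human Keap1 Kelch domain with fluorescein labeled Nrf2 9mer peptide probe; 0% = neutral control wells and 100% = peptide positive control; higher means more block of Keap1 binding to Nrf2 peptide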
Target sequence (Q14145 whole entry, looked up, the tested form may be a part): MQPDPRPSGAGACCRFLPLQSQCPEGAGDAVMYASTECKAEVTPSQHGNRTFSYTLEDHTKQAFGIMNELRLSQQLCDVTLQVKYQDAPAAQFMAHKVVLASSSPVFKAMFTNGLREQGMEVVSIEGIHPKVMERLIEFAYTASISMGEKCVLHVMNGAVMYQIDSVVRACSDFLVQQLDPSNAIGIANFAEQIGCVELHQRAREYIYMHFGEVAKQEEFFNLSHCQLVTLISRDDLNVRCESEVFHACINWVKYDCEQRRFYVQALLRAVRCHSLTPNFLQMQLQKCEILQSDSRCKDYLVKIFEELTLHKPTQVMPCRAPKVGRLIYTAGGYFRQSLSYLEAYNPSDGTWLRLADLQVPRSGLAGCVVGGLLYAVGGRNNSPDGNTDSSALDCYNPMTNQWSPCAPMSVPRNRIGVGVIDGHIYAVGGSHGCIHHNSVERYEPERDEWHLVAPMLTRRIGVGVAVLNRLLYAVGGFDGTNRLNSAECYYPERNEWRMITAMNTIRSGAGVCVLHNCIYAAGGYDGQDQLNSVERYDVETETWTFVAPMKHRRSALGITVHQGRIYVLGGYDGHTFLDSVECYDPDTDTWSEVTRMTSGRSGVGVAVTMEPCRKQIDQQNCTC
CAL PDZ FP-1 – human CAL PDZ-peptide interaction inhibition. inhibition, % at 20 µM. 330,000 tested, 0.02% active. purified CAL PDZ, TMR-peptide fluorescence polarization, 1 h. AID 504414;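 active means highest replicate inhibition of at least 40%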;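 further: plate controls were DMSO neutral control wells for no effect and unlabeled competitor peptide control wells for full effect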
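Test system: purified CerCALP PDZ construct; Compound dosing: one concentration, 20 µM compound; Also added: TMR-labelled reporter peptide T*-PRC34 bound in PDZ groove; Read-out: inhibition from polarization loss; Controls: unlabelled peptide and DMSO controls; Signal: FP readout, S and P plane fluorescence; Incubation: 1 h at RT.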
LANA DNA inh – inhibitors of KSHV LANA C-terminal domain DNA binding. 340,000 tested, 0.078% active. MBP-C-LANA/FAM-LBS DNA binding, fluorescence polarization. inhibition, % at 9 µM;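 active means highest replicate inhibition at or above 60% at 9 µM, even if other replicates fall short; inactive means all replicates below 60% inhibition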;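 further: 0% = neutral control wells and 100% = 4 µM acridine orange control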
miR122 inh – miR-122 inhibition in Huh7 cells. 340,000 tested, 0.3% active. Huh7 miR-122 Renilla luciferase sensor, 48 h; neutral wells = 0, positive control = 100. AID 602342. activation (reporter increase), % at 12.5 µM;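 active means mean replicate activation score at least 90 and every replicate individually at or above 90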;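 further: higher luciferase means less miR-122 activity so hits act as miR-122 inhibitors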
CAL PDZ FP-2 – CAL PDZ (human) peptide binding inhibition; purified CAL PDZ, TMR-peptide fluorescence polarization, 1 h; inhibition, % at 24.9 µM; 300,000 tested, 0.92% active;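 active means mean inhibition of at least 30% with at least half of replicates also reaching 30%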;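 further: 0% = DMSO neutral control and 100% = excess unlabeled competitor peptide PRC23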
Keap1 TSA – binds and thermally shifts human Keap1 Kelch domain; shares compounds with Keap1-Nrf2 PPI; Keap1 Kelch thermal shift, delta Tm; stronger effect = higher value; max delta Tm, degrees C; 400 tested, 8% active; in the data active means max delta Tm above about 0.48 degrees C
Dye-only ctr – shifts Sypro Orange melt without protein, a false positive; shares compounds with Keap1-Nrf2 PPI; Sypro Orange dye-only thermal melt, no protein, delta Tm; top dose 26 µM; delta Tm, degrees C (concentration not given with the values); 140 tested, under 10 active;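 active means at highest dose tested, delta Tm positive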
* marks the source's active call; other numbers are inactive results; · = no result given; [ ] = dose if it differs, or a comment. Rows were chosen to be rich in hits. Some 1.1% of all compounds tested hit in one or more screens of this group.

SMILES | Keap1-Nrf2 PPI | CAL PDZ FP-1 | LANA DNA inh | miR122 inh | CAL PDZ FP-2 | Keap1 TSA | others
CCN(CC)c1ccc(/C=N/NC(=O)c2c(Cl)cnn2C)c(O)c1 | 21.7* | 0.0 | -2.2 | · | -9.6 | -0.15
C[C@@H]1CN([C@H](C)CO)C(=O)c2cccc(NS(=O)(=O)c3ccc(Cl)cc3)c2O[C@@H]1CN(C)Cc1ccncc1 | · | · | · | 6.5[16.7 µM] | · | ·
CN(C)CCCNC(=O)C[C@@H]1C=C[C@H](NC(=O)Cc2cccnc2)[C@@H](CO)O1 | · | · | · | -6.2[16.7 µM] | · | ·
Cc1cc(C(=O)Nc2ccc3ccccc3c2)c(C)o1 | 2.0 | -1.2 | -0.5 | 3.5 | 41.0* | ·
COc1ccc(NS(=O)(=O)c2cc(NC(=O)CC(C)(C)C)ccc2N2CCCC2)cc1 | -5.4 | 0.3 | -1.7 | 50.9 | 0.0 | ·
COc1ccc(NC(=O)N(C)C[C@@H]2OCCCC[C@H](C)Oc3ccc(NS(=O)(=O)c4ccccc4)cc3C(=O)N([C@H](C)CO)C[C@H]2C)cc1 | · | · | · | -8.5[16.7 µM] | · | ·
CC(=O)N(C)C[C@@H]1Oc2ncc(-c3cccnc3)cc2C(=O)N([C@@H](C)CO)C[C@H]1C | · | · | · | -5.0[16.7 µM] | · | ·
O=C(Nc1ccc2[nH]c(=O)[nH]c2c1)c1cc(F)c(F)cc1Cl | -2.7 | 0.1 | -2.5 | 4.0 | 54.7* | ·
COCCCn1c(=NC(=O)c2ccccc2)c(C#N)cc2c(=O)n3cccc(C)c3nc21 | 14.4* | 0.9 | 5.3 | 2.3 | 0.5 | 0.04
N#C/C(=C\c1ccc[nH]1)C(=O)N1CCCCC1 | 58.3* | -0.6 | · | 6.1 | · | -0.17
CCCNC(=O)[C@@H]1[C@@H](CO)[C@@H]2Cn3c(cccc3=O)[C@@H]2N1C(=O)C1CCC1 | · | · | · | 2.2[16.7 µM] | · | ·
O=C(NNc1cc(Cl)ccc1Cl)c1cccs1 | 30.6* | -0.6 | 14.1 | -3.1 | · | -0.11
CCOC(=O)c1sc(N(Cc2ccccc2)C(=O)CCl)nc1C | 0.6 | -3.4 | -0.1 | -6.4 | -5.3 | ·
COc1cc(-c2cc(C(=O)N(C)Cc3ccccc3)c3ccccc3n2)cc(OC)c1OC | -3.7 | -3.0 | -0.1 | 10.5 | -7.8 | ·
O=C1c2cccc3c(N4CCCCC4)ccc(c23)C(=O)N1c1cccc(O)c1 | 27.0* | -3.6 | 52.9 | · | -1.5 | -0.08 | Dye-only ctr=-26.9
O=C1CCCc2oc3c(cc(NS(=O)(=O)c4ccc5c6c(cccc46)C(=O)N5)c4ccccc43)c21 | 23.9* | -7.1 | 0.1 | -2.2 | -3.9 | 1.59*
CCCN(C)C[C@H]1OCCCC[C@@H](C)Oc2ccc(NC(=O)Nc3ccc(F)cc3)cc2C(=O)N([C@H](C)CO)C[C@@H]1C | · | · | · | 1.3[16.7 µM] | · | ·
O=S(=O)([N-]c1nc2ccccc2nc1-[n+]1ccc(-c2ccncc2)cc1)c1ccccc1 | 17.2* | -2.1 | 4.8 | · | -0.6 | 0 | Dye-only ctr=-27.4
CO[C@@H]1CN(C)C(=O)c2cc(NC(=O)NC3CCCCC3)ccc2OC[C@H](C)N(C(C)=O)C[C@@H]1C | · | · | · | -2.0[16.7 µM] | · | ·
C[C@@H]1CN([C@@H](C)CO)C(=O)CCCn2cc(nn2)CO[C@@H]1CN(C)C(=O)Cc1ccccc1 | · | · | · | 4.2[16.7 µM] | · | ·
C=CCn1c(Sc2ncc([N+](=O)[O-])s2)n[nH]c1=O | 18.7* | 0.2 | 2.4 | · | · | -0.09 | Dye-only ctr=-28.1
CNC(=O)C[C@H]1CC[C@@H]2[C@@H](COc3ccc(NC(=O)Nc4cccc(F)c4)cc3C(=O)N2C)O1 | · | · | · | 8.3[16.7 µM] | · | ·
O=C(O)c1cccc(-n2cccc2/C=C2/NC(=O)N(c3ccc(Cl)cc3)C2=O)c1 | 19.5* | · | 110.1* | · | -4.7 | 0.46
OC(Cc1ccncc1)(c1ccccc1)c1ccccc1 | 28.0* | -0.6 | -1.4 | -1.4 | -5.9 | -0.11
C[C@H]1CN([C@@H](C)CO)C(=O)c2cc(NC(=O)NC3CCCCC3)ccc2O[C@H]1CN(C)C(=O)Nc1ccc2c(c1)OCO2 | · | · | · | -26.8[16.7 µM] | · | ·
SMILES | Keap1-Nrf2 PPI | CAL PDZ FP-1 | LANA DNA inh | miR122 inh | CAL PDZ FP-2 | Keap1 TSA | others
Cc1ccc(S(=O)(=O)Nc2cccc(S(=O)(=O)Nc3ccccc3C(=O)O)c2)c(C)c1 | 15.6* | 0.0 | 0.0 | -2.3 | -6.6 | 1.13*
C[C@@H]1CN([C@H](C)CO)S(=O)(=O)c2ccc(C3=CCCC3)cc2O[C@H]1CN(C)S(C)(=O)=O | · | · | · | 2.5[16.7 µM] | · | ·
CC(C)(C)NC(=O)C[C@H]1C[C@H](C(=O)N2CCCCC2)[C@@]2(C)c3[nH]c4cc(-c5ccco5)ccc4c3CCN2C1=O | -2.1 | -0.1 | -0.8 | -3.0 | 64.5* | ·
Cc1nc(Cl)c2c(n1)NC1=C(O2)C(=O)CCC1 | 27.6* | -2.9 | 50.9 | · | 4.1 | -0.12 | Dye-only ctr=-22.7
COc1ccc(NS(=O)(=O)c2ccc(F)c(Cl)c2)cn1 | 21.3* | -1.1 | 31.7 | 2.9 | -1.3 | -0.07
CN1CC=C2C(C#N)=C(N)C(C#N)(C#N)C(c3ccsc3)C2C1 (configuration not stated) | 17.4* | 0.3 | 36.0 | -0.2 | · | -0.17
Cc1nn(C)cc1C(C)NC(=O)c1cc(COc2ccc(F)c(F)c2)on1 (configuration not stated) | -1.4 | -3.3 | -0.8 | -4.3 | -12.4 | ·
O=c1[nH]c(/C=C/c2cccc3ccccc23)nc2ccccc12 | 16.6* | 1.1 | 34.8 | · | · | -0.02 | Dye-only ctr=-21.9
O=c1c(-c2cc3ccccc3o2)[n+]([O-])c2ccccc2n1OCc1ccccn1 | 36.2* | -1.3 | 15.0 | 11.7 | -4.5 | -0.07 | Dye-only ctr=-31.5
COc1ccc(/C=N/NC(=O)c2cnccn2)c(OC)c1OC | -0.1 | -1.3 | -1.0 | · | -3.9 | ·
C[C@@H]1CCCCO[C@@H](CN(C)C(=O)c2ccccc2)[C@H](C)CN([C@H](C)CO)C(=O)c2cc(NS(=O)(=O)c3ccc(Cl)cc3)ccc2O1 | · | · | · | -8.0[16.7 µM] | · | ·
CC(C)Cn1c(N)c(C(=O)CSc2nnc(-c3ccco3)n2C)c(=O)n(C)c1=O | 68.4* | -1.0 | · | -2.9 | · | 0.03
Nc1ccc2ccc(O)cc2c1 | 2.5 | -0.3 | 2.8 | 20.8 | · | ·
CCCC1C2CN(C(C)C)CC=C2C(C#N)=C(N)C1(C#N)C#N (configuration not stated) | 20.2* | -0.9 | 44.8 | 6.2 | -0.4 | -0.16 | Dye-only ctr=-26.1
Cc1ccc2cc(CN(CCCO)S(=O)(=O)c3cccc4nsnc34)c(=O)[nH]c2c1C | 13.6* | -2.9 | -1.5 | 0.5 | 21.9 | -0.15 | Dye-only ctr=-34.2
O=C(/C=C/c1ccccc1O)c1ccco1 | -8.8 | 0.9 | -1.1 | 8.2 | -0.4 | ·
O=[N+]([O-])c1cncc([N+](=O)[O-])c1Nc1cccc(O)c1 | 35.2* | -1.2 | 27.0 | 1.5 | · | -0.14
COC(=O)CCCCCCCCCC[N+]1(C)CCCCC1 | 2.7 | -1.7 | -3.5 | 2.2 | -2.4 | ·
O=C(C[C@H]1CC[C@H]2[C@@H](COC[C@@H](O)CN2S(=O)(=O)c2ccccc2Cl)O1)N1CCC(Cc2ccccc2)CC1 | · | · | · | -5.9[16.7 µM] | · | ·
C[C@@H]1CN([C@@H](C)CO)C(=O)Cc2cc(NC(=O)Cc3cn(C)c4ccccc34)ccc2O[C@@H]1CN(C)C | · | · | · | 13.9[16.7 µM] | · | ·
Cc1cc(C(=O)NNC(=O)c2ccc(S(=O)(=O)N(C)C)cc2)c(C)o1 | -2.6 | -1.4 | -0.7 | -0.2 | -2.2 | ·
COC(=O)CCCCCC(CCC(=O)OC)NC(C)=O (configuration not stated) | -6.6 | 0.5 | -0.5 | 238.1* | -0.5 | ·

Screening results deposited in PubChem by Broad Institute.
